{"source": "ChEMBL document CHEMBL1914420", "about": "“Investigation of the pyrazinones as PDE5 inhibitors: evaluation of regioisomeric projections into the solvent region” (Bioorg Med Chem Lett, 2011)", "key": {"[1]": {"molecular_target": "3',5'-cyclic-AMP phosphodiesterase 7B (Homo sapiens, UniProt Q9NP56)", "assay": "Inhibition of PDE7B"}, "[2]": {"molecular_target": "High affinity cAMP-specific and IBMX-insensitive 3',5'-cyclic phosphodiesterase 8A (Homo sapiens, UniProt O60658)", "sequence (O60658 whole entry)": "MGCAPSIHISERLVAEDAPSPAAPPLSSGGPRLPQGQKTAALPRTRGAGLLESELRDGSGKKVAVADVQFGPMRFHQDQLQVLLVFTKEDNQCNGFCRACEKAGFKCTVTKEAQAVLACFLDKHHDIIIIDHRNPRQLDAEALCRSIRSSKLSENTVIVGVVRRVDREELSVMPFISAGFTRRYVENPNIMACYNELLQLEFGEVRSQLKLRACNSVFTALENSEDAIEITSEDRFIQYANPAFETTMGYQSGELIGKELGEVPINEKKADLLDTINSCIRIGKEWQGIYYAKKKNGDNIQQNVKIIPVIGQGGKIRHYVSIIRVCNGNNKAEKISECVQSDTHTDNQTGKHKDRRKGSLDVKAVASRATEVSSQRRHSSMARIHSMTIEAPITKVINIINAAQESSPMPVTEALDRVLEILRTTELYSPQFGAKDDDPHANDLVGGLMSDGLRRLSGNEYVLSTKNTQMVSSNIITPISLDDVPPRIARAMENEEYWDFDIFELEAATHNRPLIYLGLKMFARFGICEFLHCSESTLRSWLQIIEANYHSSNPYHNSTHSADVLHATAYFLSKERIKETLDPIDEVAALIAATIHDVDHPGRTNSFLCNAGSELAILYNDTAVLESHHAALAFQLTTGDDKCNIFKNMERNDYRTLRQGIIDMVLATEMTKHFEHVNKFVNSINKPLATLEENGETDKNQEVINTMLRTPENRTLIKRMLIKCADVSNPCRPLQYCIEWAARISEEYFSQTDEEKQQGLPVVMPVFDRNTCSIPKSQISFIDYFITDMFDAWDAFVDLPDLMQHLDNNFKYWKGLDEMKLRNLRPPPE", "assay": "Inhibition of PDE8A"}, "[3]": {"molecular_target": "High affinity cAMP-specific and IBMX-insensitive 3',5'-cyclic phosphodiesterase 8B (Homo sapiens, UniProt O95263)", "assay": "Inhibition of PDE8B"}, "[4]": {"assay": "Inhibition of PDE9"}, "[5]": {"assay": "Inhibition of PDE10"}, "[6]": {"molecular_target": "T1, Adenosine receptor A1 (Homo sapiens, UniProt P30542)", "T1 sequence (P30542 whole entry)": "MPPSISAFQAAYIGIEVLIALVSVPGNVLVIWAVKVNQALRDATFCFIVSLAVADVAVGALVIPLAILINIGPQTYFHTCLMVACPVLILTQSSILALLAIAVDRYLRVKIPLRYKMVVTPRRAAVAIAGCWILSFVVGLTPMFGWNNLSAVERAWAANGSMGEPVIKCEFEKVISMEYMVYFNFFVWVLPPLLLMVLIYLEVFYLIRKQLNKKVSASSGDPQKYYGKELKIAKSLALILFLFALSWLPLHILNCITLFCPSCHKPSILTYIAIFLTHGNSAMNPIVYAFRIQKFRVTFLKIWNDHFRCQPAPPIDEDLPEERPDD", "assay": "Inhibition of adenosine A1 receptor"}, "[7]": {"molecular_target": "Acetylcholinesterase (Homo sapiens, UniProt P22303)", "assay": "Inhibition of acetylcholinesterase"}, "[8]": {"assay": "Solubility of the compound at pH 6.5", "format": "physicochemical", "details": "buffer"}, "[9]": {"assay": "Metabolic stability in human liver microsomes assessed as compound remaining after 1 hr", "format": "ADME, Microsome", "details": "read-out: Stability", "how_it_was_run": "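Human liver microsomes; percent parent compound remaining after 1 h incubation.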"}, "[10]": {"assay": "Clearance in rat at 2 mg/kg at pH 5", "format": "ADME, organism-based", "set-up": "dose 2 mg/kg", "details": "in vivo"}, "[11]": {"assay": "Volume of distribution in rat", "format": "ADME, organism-based", "details": "in vivo"}, "[12]": {"species": "Rattus norvegicus", "assay": "Unbound volume of distribution in rat", "format": "ADME, organism-based", "details": "in vivo"}, "[13]": {"assay": "Clearance in dog at 2 mg/kg", "format": "ADME, organism-based, Canis lupus familiaris", "set-up": "dose 2 mg/kg", "details": "in vivo", "how_it_was_run": "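Clearance in mL/min/kg after a 2 mpk dose (n = 3) in vehicle 70% PEG400/20% 0.05 M citrate buffer/10% ethanol, pH 5.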"}, "[14]": {"assay": "Volume of distribution in dog", "format": "ADME, organism-based, Canis lupus familiaris", "details": "in vivo", "how_it_was_run": "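Volume of distribution expressed in L/kg.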"}, "[15]": {"assay": "Oral bioavailability in rat at 2 mg/kg", "format": "ADME, organism-based", "details": "in vivo"}, "[16]": {"molecular_target": "cGMP-specific 3',5'-cyclic phosphodiesterase (Homo sapiens, UniProt O76074)", "assay": "Inhibition of PDE5"}, "[17]": {"assay": "Selectivity ratio of IC50 for PDE6 to IC50 for PDE5", "how_it_was_run": "(§1)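 Fold selectivity calculated as PDE11 IC50/PDE5 IC50 or PDE6 IC50/PDE5 IC50, with IC50 values in nM.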"}, "[18]": {"assay": "Selectivity ratio of IC50 for PDE11 to IC50 for PDE5", "how_it_was_run": "as §1"}, "[19]": {"molecular_target": "CYP2C9 (Homo sapiens, UniProt P11712)", "sequence (P11712 whole entry)": "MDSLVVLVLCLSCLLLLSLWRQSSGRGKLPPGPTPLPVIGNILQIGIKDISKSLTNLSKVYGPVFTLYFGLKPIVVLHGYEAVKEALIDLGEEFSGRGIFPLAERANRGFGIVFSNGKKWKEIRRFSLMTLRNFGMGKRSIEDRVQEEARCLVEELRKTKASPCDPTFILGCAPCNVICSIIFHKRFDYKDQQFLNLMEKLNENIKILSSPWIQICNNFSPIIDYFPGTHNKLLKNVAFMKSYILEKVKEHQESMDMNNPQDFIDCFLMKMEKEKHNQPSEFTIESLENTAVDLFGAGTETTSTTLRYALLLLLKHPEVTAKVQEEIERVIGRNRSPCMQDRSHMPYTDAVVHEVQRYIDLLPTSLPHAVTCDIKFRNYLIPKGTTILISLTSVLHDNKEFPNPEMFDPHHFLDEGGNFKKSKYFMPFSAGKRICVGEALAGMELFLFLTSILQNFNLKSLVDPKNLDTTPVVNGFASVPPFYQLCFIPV", "assay": "Inhibition of CYP2C9 at 3 uM", "format": "ADME"}, "[20]": {"molecular_target": "CYP2D6 (Homo sapiens, UniProt P10635)", "assay": "Inhibition of CYP2D6 at 3 uM", "format": "ADME"}, "[21]": {"molecular_target": "CYP3A4 (Homo sapiens, UniProt P08684)", "sequence (P08684 whole entry)": "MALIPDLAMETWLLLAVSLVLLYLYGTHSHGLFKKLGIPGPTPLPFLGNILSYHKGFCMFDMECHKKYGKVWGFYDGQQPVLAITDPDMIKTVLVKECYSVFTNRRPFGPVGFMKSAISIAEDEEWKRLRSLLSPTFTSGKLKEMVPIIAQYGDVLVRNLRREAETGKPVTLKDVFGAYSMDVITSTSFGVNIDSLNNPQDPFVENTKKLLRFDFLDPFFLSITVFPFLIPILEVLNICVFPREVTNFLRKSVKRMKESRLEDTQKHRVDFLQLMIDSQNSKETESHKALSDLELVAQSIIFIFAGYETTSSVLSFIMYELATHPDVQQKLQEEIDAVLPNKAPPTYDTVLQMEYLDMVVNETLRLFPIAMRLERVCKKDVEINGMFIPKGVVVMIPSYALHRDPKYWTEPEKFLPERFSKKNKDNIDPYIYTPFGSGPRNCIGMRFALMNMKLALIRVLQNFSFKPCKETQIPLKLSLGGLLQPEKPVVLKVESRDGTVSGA", "assay": "Inhibition of CYP3A4 at 3 uM", "format": "ADME"}, "[22]": {"tested_on": "Rattus norvegicus", "assay": "Antihypertensive activity in spontaneous hypertensive rat assessed as reduction in systolic blood pressure at 20 mg/kg measured after 24 hrs", "format": "functional, Artery"}, "[23]": {"molecular_target": "Dual specificity calcium/calmodulin-dependent 3',5'-cyclic nucleotide phosphodiesterase 1A (Homo sapiens, UniProt P54750)", "assay": "Inhibition of PDE1A"}, "[24]": {"molecular_target": "Dual specificity calcium/calmodulin-dependent 3',5'-cyclic nucleotide phosphodiesterase 1B (Homo sapiens, UniProt Q01064)", "assay": "Inhibition of PDE1B"}, "[25]": {"molecular_target": "Dual specificity calcium/calmodulin-dependent 3',5'-cyclic nucleotide phosphodiesterase 1C (Homo sapiens, UniProt Q14123)", "assay": "Inhibition of PDE1C"}, "[26]": {"assay": "Inhibition of PDE2"}, "[27]": {"molecular_target": "cGMP-inhibited 3',5'-cyclic phosphodiesterase 3A (Homo sapiens, UniProt Q14432)", "assay": "Inhibition of PDE3A"}, "[28]": {"molecular_target": "cGMP-inhibited 3',5'-cyclic phosphodiesterase 3B (Homo sapiens, UniProt Q13370)", "sequence (Q13370 whole entry)": "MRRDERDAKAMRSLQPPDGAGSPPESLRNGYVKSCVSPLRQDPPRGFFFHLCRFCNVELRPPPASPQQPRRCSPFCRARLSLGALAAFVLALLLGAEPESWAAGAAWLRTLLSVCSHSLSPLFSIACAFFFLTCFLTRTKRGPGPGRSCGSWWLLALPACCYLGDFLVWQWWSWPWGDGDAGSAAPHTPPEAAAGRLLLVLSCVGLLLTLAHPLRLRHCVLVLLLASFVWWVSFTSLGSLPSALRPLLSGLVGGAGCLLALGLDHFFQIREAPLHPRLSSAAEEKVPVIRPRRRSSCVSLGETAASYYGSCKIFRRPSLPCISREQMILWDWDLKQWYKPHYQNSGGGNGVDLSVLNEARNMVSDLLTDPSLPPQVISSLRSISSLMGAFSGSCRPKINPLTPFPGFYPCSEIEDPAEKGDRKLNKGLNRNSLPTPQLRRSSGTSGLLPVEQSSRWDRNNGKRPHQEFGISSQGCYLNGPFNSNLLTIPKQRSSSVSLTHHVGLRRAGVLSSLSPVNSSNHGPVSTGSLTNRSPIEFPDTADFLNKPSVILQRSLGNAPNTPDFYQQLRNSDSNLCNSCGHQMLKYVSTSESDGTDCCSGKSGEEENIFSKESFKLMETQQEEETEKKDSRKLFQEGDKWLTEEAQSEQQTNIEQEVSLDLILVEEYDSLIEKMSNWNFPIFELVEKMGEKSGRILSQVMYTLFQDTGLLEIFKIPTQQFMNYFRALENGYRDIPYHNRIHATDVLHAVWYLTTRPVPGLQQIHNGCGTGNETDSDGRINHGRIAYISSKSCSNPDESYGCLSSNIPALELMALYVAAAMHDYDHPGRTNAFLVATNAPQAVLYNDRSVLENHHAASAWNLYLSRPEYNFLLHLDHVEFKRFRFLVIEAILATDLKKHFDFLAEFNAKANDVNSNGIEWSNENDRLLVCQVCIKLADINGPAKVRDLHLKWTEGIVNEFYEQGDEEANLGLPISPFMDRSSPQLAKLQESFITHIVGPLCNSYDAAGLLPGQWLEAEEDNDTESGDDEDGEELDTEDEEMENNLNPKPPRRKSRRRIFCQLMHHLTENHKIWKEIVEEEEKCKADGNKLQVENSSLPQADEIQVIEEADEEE", "assay": "Inhibition of PDE3B"}, "[29]": {"molecular_target": "3',5'-cyclic-AMP phosphodiesterase 4A (Homo sapiens, UniProt P27815)", "assay": "Inhibition of PDE4A"}, "[30]": {"molecular_target": "3',5'-cyclic-AMP phosphodiesterase 4B (Homo sapiens, UniProt Q07343)", "sequence (Q07343 whole entry)": "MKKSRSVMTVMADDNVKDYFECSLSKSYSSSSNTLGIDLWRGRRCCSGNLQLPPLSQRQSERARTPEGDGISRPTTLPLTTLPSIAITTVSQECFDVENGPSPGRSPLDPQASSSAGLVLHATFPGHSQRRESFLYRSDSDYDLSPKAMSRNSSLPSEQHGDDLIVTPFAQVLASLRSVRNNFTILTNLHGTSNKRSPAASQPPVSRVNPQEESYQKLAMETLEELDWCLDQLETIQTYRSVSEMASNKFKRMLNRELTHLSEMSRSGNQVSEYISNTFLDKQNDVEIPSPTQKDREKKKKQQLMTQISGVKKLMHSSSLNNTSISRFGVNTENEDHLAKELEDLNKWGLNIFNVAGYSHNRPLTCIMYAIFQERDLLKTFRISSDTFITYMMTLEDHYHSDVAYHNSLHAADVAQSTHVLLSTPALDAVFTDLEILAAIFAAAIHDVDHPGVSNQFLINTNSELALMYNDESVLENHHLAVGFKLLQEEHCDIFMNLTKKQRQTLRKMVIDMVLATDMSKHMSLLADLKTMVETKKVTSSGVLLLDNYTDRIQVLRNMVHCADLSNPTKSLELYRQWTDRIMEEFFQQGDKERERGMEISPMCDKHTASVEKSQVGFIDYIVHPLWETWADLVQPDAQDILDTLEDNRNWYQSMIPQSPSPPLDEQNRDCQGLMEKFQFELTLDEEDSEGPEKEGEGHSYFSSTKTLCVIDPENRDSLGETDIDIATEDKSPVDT", "assay": "Inhibition of PDE4B"}, "[31]": {"molecular_target": "3',5'-cyclic-AMP phosphodiesterase 4C (Homo sapiens, UniProt Q08493)", "sequence (Q08493 whole entry)": "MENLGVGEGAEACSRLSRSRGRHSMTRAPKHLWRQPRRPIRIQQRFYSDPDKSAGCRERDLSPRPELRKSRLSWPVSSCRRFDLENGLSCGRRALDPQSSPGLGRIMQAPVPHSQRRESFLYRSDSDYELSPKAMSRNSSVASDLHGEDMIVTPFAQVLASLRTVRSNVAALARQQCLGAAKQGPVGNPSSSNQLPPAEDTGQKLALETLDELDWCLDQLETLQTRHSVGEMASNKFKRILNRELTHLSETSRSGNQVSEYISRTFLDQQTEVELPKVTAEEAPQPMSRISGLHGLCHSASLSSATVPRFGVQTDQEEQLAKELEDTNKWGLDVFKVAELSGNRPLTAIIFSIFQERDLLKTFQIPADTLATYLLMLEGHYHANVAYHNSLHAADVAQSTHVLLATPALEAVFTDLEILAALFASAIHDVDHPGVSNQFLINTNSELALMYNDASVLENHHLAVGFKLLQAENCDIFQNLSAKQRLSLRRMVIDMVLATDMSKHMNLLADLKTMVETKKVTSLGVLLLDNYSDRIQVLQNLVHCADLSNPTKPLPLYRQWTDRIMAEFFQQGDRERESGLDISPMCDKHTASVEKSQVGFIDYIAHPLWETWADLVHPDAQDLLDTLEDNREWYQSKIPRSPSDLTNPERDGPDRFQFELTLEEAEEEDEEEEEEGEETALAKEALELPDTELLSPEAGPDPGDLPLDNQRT", "assay": "Inhibition of PDE4C"}, "[32]": {"molecular_target": "High affinity 3',5'-cyclic-AMP phosphodiesterase 7A (Homo sapiens, UniProt Q13946)", "sequence (Q13946 whole entry)": "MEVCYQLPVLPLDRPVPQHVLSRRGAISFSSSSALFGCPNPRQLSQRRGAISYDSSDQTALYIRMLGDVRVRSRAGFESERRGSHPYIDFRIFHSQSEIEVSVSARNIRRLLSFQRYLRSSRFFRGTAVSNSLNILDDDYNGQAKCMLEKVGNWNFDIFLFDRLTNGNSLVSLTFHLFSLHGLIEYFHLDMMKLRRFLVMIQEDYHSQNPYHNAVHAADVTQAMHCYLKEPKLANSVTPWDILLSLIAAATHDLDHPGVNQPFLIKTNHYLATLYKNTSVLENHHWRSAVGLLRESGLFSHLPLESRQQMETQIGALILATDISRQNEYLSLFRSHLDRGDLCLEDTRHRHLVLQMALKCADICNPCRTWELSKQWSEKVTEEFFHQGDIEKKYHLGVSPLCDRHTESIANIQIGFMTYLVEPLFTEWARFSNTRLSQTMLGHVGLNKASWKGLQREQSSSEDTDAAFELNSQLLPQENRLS", "assay": "Inhibition of PDE7A"}}, "data": [{"smiles": "CCCOCCn1c(=O)nc(NC2CCC(O)CC2)c2nnc(-c3ccc(OC)nc3)cc21", "note": "(configuration not stated)", "values": [{"measurement": "IC50", "setting": "[1]", "value": "> 2000", "unit": "nM"}, {"measurement": "IC50", "setting": "[2]", "value": "> 2000", "unit": "nM"}, {"measurement": "IC50", "setting": "[3]", "value": "> 2000", "unit": "nM"}, {"measurement": "IC50", "setting": "[4]", "value": "> 2000", "unit": "nM"}, {"measurement": "IC50", "setting": "[5]", "value": "> 2000", "unit": "nM"}, {"measurement": "IC50", "setting": "[6]", "value": 440, "unit": "nM"}, {"measurement": "IC50", "setting": "[7]", "value": 5600, "unit": "nM"}, {"measurement": "solubility", "setting": "[8]", "value": "> 100", "unit": "µM"}, {"measurement": "remaining at 1 h", "setting": "[9]", "value": 72, "unit": "%"}, {"measurement": "clearance", "setting": "[10]", "value": 0.144, "unit": "L/h/kg"}, {"measurement": "Vd", "setting": "[11]", "value": 0.6, "unit": "L/kg"}, {"measurement": "Vdu", "setting": "[12]", "value": 4.8, "unit": "L/kg"}, {"measurement": "clearance", "setting": "[13]", "value": 0.096, "unit": "L/h/kg"}, {"measurement": "Vd", "setting": "[14]", "value": 0.3, "unit": "L/kg"}, {"measurement": "bioavailability", "setting": "[15]", "value": 85, "unit": "%"}, {"measurement": "IC50", "setting": "[16]", "value": 0.02, "unit": "nM"}, {"measurement": "Ratio IC50", "setting": "[17]", "value": 108}, {"measurement": "Ratio IC50", "setting": "[18]", "value": 741}, {"measurement": "inhibition at 3 µM", "setting": "[19]", "value": 9, "unit": "%"}, {"measurement": "inhibition at 3 µM", "setting": "[20]", "value": 5, "unit": "%"}, {"measurement": "inhibition at 3 µM", "setting": "[21]", "value": 23, "unit": "%"}, {"measurement": "Activity", "setting": "[22]", "value": 20, "unit": "mmHg"}, {"measurement": "IC50", "setting": "[23]", "value": "> 2000", "unit": "nM"}, {"measurement": "IC50", "setting": "[24]", "value": "> 2000", "unit": "nM"}, {"measurement": "IC50", "setting": "[25]", "value": "> 2000", "unit": "nM"}, {"measurement": "IC50", "setting": "[26]", "value": "> 2000", "unit": "nM"}, {"measurement": "IC50", "setting": "[27]", "value": "> 2000", "unit": "nM"}, {"measurement": "IC50", "setting": "[28]", "value": "> 2000", "unit": "nM"}, {"measurement": "IC50", "setting": "[29]", "value": "> 2000", "unit": "nM"}, {"measurement": "IC50", "setting": "[30]", "value": "> 2000", "unit": "nM"}, {"measurement": "IC50", "setting": "[31]", "value": "> 2000", "unit": "nM"}, {"measurement": "IC50", "setting": "[32]", "value": "> 2000", "unit": "nM"}]}]}
